Laboratory results from publication PMC5600292 (Biochimica et biophysica acta, 2017).
Read-outs that look alike come from different tables or passages of the source.

How the values were obtained:
[1] = biological target: human recombinant thrombin W215A/E217A (WE) (Homo sapiens, UniProt P00734, E592A/W590A); settings: cited from earlier work; for Km / kcat / kcat/Km: WE (W215A/E217A) IIa, mean ± SEM; for Km / kcat: SEM; for fold decrease in Km relative to WT thrombin: WE thrombin
[2] = biological target: human recombinant thrombin W60dA (Homo sapiens, UniProt P00734, W413A); settings: W60dA IIa, mean ± SEM, cited from earlier work; for Km / kcat: SEM
[3] = biological target: T1, human recombinant thrombin I174A (Homo sapiens, UniProt P00734, I542A); assay: HPLC-based kinetic assay of FXIII AP hydrolysis, I174A thrombin; assay type: biochemical; settings: I174A IIa, HPLC assay, pH 7.4, 25 °C, average of at least three independent experiments ± SEM
Summary of the method: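 Synthetic Ac-/-NH2 FXIII (28–41) AP peptides (V34, L34, F34, W34, Y34) were used at 75–2500 µM final in 50 mM H3PO4, 100 mM NaCl, 0.1% PEG, pH 7.4, 25 °C. Recombinant human thrombin (6 nM–1 µM) started the reaction; aliquots were quenched with 12.5% H3PO4, keeping hydrolysis below 17% in 30 min. The (28–37) product was quantified by RP-HPLC against calibration curves. Initial velocities were fitted to V = Vmax/(1+Km/[S]), kcat taken from thrombin concentration, in triplicate.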

[4] = biological target: human recombinant thrombin L99A (Homo sapiens, UniProt P00734, L459A); settings: cited from earlier work; for Km / kcat / kcat/Km: L99A IIa, mean ± SEM; for Km / kcat: SEM
[5] = biological target: human recombinant thrombin W215A (Homo sapiens, UniProt P00734, W590A); settings: cited from earlier work; for Km / kcat / kcat/Km: W215A IIa, mean ± SEM; for Km / kcat: SEM; for fold reduction of kcat/Km relative to WT thrombin: prior studies
[6] = biological target: human recombinant thrombin wild-type (WT) (Homo sapiens, UniProt P00734); settings: WT IIa, mean ± SEM, cited from earlier work; for Km / kcat: SEM
[7] = biological target: T1, human recombinant thrombin I174A; settings: cited from earlier work; for Km / kcat / kcat/Km: I174A IIa, mean ± SEM; for Km / kcat: SEM
[8] = system: human recombinant thrombin Y60aA; settings: cited from earlier work; for Km / kcat / kcat/Km: Y60aA IIa, mean ± SEM; for Km / kcat: SEM; for fold decrease in kcat relative to WT thrombin / fold increase in Km relative to WT thrombin: Y60aA thrombin

Substance | Km [1] [µM] | kcat [1] [s⁻¹] | kcat/Km [1] [µM⁻¹ s⁻¹] | fold decrease in Km relative to WT thrombin [1] [fold] | Km [2] [mM] | kcat [2] [s⁻¹] | kcat/Km [2] [µM⁻¹ s⁻¹] | Km [4] [mM] | kcat [4] [s⁻¹] | kcat/Km [4] [µM⁻¹ s⁻¹] | fold decrease in kcat relative to WT thrombin ([4]; L99A thrombin) | Km [5] [mM] | kcat [5] [s⁻¹] | kcat/Km [5] [µM⁻¹ s⁻¹] | fold reduction of kcat/Km relative to WT thrombin ([5]; W215A thrombin) [fold] | Km [6] [µM] | kcat [6] [s⁻¹] | kcat/Km [6] [µM⁻¹ s⁻¹] | Km [7] [µM] | kcat [7] [s⁻¹] | further results
Ac-TVELQGFVPRGVNL- NH2 [FXIII (28–41) F34 AP] | 190 ± 43 | 0.07 ± 0.007 | 0.00036 ± 8e-05 | 2 | 0.435 ± 0.098 | 1.46 ± 0.15 | 0.0034 ± 0.0008 | 0.57 ± 0.125 | 2.71 ± 0.3 | 0.0048 ± 0.00012 | 2 fold | 0.437 ± 0.081 | 1.97 ± 0.14 | 0.0045 ± 0.0009 | 3 | 442 ± 93 | 6.27 ± 0.54 | 0.014 ± 0.003 | – | – | kcat/Km [3]: 0.0066 ± 0.00069 µM⁻¹ s⁻¹; Km ([3]; SEM): 920 ± 88 µM; kcat ([3]; SEM): 6.08 ± 0.25 s⁻¹; fold decrease in kcat relative to WT thrombin ([5]; W215A thrombin): 3 fold
Ac-TVELQGLVPRGVNL-NH2 [FXIII (28–41) L34 AP] | 142 ± 28 | 0.052 ± 0.003 | 0.00037 ± 0.0001 | 2 | 1 ± 0.201 | 5.07 ± 0.021 | 0.0051 ± 0.001 | 1.93 ± 0.354 | 5.94 ± 0.02 | 0.0031 ± 0.0002 | 3–4 fold | 3.62 ± 0.47 | 5.31 ± 0.002 | 0.0015 ± 0.0002 | – | 315 ± 42 | 22.9 ± 0.003 | 0.073 ± 0.0012 | 1110 ± 247 | 10.2 ± 0.04 | fold advantage in kcat/Km relative to V34 ([4]; L99A thrombin): 7 fold; kcat/Km [7]: 0.0091 ± 0.002 µM⁻¹ s⁻¹; fold decrease in kcat relative to WT thrombin ([7]; I174A thrombin): 2 fold; Km [8]: 696 ± 116 µM; kcat [8]: 0.37 ± 0.012 s⁻¹; kcat/Km [8]: 0.00053 ± 0.00012 µM⁻¹ s⁻¹; fold decrease in kcat relative to WT thrombin [8]: 54 to 61 fold; fold increase in Km relative to WT thrombin [8]: 2 fold
Ac-TVELQGVVPRGVNL-NH2 [FXIII (28–41) V34 AP] | 745 ± 98 | 0.117 ± 0.008 | 0.00016 ± 2e-05 | – | 1.38 ± 0.422 | 0.86 ± 0.046 | 0.00063 ± 0.00019 | 2.07 ± 0.414 | 0.89 ± 0.07 | 0.00043 ± 0.0001 | 3–4 fold | 2.37 ± 0.372 | 5.53 ± 0.017 | 0.0023 ± 0.0007 | 4 | 298 ± 42 | 2.57 ± 0.005 | 0.0086 ± 0.001 | 204 ± 36 | 5.37 ± 0.01 | kcat/Km [7]: 0.026 ± 0.0001 µM⁻¹ s⁻¹; fold increase in kcat relative to WT thrombin ([7]; I174A thrombin): 2 fold; Km [8]: 678 ± 120 µM; kcat [8]: 0.048 ± 0.0032 s⁻¹; kcat/Km [8]: 7.1e-05 ± 1.3e-05 µM⁻¹ s⁻¹; fold decrease in kcat relative to WT thrombin [8]: 54 to 61 fold; fold increase in Km relative to WT thrombin [8]: 2 fold
